The source of these data is publication PMC4834131 (CPT: Pharmacometrics & Systems Pharmacology, 2016).

Each structure is given as a SMILES string. Values after ≈ are worked out from the molar mass of the structure shown.

The nature of series [1]: PK study after i.v. administration in rats. The following applies: rat, plasma, iv, 90 nmol/kg. The format is in vivo.
A further series addresses T1, glucocorticoid receptor (Rattus norvegicus, UniProt P06536).
T1 sequence (P06536 1-795): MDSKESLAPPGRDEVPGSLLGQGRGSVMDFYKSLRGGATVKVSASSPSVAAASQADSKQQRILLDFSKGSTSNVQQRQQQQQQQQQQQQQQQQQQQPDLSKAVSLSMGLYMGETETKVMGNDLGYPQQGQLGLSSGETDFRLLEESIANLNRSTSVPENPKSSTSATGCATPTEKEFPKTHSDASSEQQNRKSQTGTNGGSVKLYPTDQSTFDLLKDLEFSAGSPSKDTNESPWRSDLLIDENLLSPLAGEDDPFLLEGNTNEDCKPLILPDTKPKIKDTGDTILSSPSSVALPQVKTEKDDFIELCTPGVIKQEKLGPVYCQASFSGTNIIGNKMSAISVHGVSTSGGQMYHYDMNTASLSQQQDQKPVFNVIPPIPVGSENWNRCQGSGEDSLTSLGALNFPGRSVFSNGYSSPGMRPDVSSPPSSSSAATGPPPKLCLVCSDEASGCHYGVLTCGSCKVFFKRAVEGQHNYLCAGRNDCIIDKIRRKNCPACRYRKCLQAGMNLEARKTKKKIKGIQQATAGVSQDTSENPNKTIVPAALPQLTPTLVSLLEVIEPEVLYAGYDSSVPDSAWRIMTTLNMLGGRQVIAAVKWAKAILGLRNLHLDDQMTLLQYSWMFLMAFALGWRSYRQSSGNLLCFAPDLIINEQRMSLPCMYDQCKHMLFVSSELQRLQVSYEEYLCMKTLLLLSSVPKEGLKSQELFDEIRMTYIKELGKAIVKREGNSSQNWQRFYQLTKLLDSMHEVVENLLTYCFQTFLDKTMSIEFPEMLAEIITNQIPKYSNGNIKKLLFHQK
In words: In vivo glucocorticoid receptor occupancy study. The following applies: iv, read-out: Observed receptor occupancy.

A short description of series [2]: Estimation of solubility Cs by fitting PBPK model to total lung concentrations. The format is in vivo. The following applies: rat, inhaled, 11.3 nmol/kg. In short, it runs like this: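 Fit of the whole-body PBPK model with lung disposition to total lung concentrations in rats after nose-only inhalation (lung deposited dose 11.3 nmol/kg). Fitting used nonlinear least squares (Levenberg–Marquardt). The starting value came from an exhaustive sum-of-squares search over a broad range, then 300 candidates within ±200 nM of the best solution. Particle dissolution followed the Nernst–Brunner equation; all other inputs were fixed.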

Series [3] in a line: In vitro apparent permeability across CaCo2-monolayers. The following applies: human, Caco-2. The series is classed as in vitro ADME. (In general: Caco-2 monolayers are a common model of the intestinal barrier.)
The nature of series [4]: Fraction unbound in plasma. The series is classed as in vitro ADME.
The nature of a further series: logD7.4. The series is classed as physicochemical. The following applies: pH 7.4.
Series [5] in a line: Unbound lung volume of distribution. The series is classed as in vitro ADME.

The term clearance denotes the rate of elimination divided by the concentration. The low end stands for inefficient removal, the high end for efficient removal. What is called Vd is a proportionality between amount in the body and measured concentration, not a real space. What is called solubility is how much of the substance goes into solution per volume. The term Papp denotes the rate of passage across a membrane or cell layer, normalised by area and donor concentration. For orientation: fraction unbound means free concentration divided by total concentration. High values mean weak binding, low ones extensive binding. In general, logD refers to lipophilicity at a set pH, counting ionised and neutral species. Read a low logD as a more hydrophilic compound. Molecule `CCC(=O)O[C@]1(C(=O)SCF)[C@H](C)C[C@H]2[C@@H]3C[C@H](F)C4=CC(=O)C=C[C@]4(C)[C@@]3(F)[C@@H](O)C[C@@]21C` [fluticasone propionate] showed a clearance in series [1] (CLP (plasma clearance)) of 182 mL/min/kg. Besides, in series [1] (Vdss (volume of distribution at steady state)), the Vd was found to be 12.5 L/kg. In addition, on glucocorticoid receptor, the receptor occupancy at 0.02 µmol/kg came out at 27 ± 9.7% and the receptor occupancy at 0.75 µmol/kg was determined as 100 ± 3.5%. Besides, the solubility in series [2] is 4.53 µM (≈ 2.27 µg/mL). The Papp in series [3] stood at 46.9 ×10⁻⁶ cm/s. This molecule also displayed a fraction unbound in series [4] of 0.016. In “logD7.4”, this molecule returned a logD of 4.2. The “Vu,lung (unbound lung volume of distribution)” value in series [5] is on record as 213.4 mL/g lung tissue.
